DNMT1 inh – inhibitors of human DNMT1. P26358. DNMT1 molecular beacon, Hinp1I cleavage, fluorescence. inhibition (reported as % activation of signal), % at 10 µM. hit rate 0.83% among 360,000; in the data active = inhibition above about 50%
Scp-1 inhibitor – Scp-1 (human) phosphatase inhibition; hit rate 0.88% among 340,000; Q9GZU7; Recombinant Scp1, phosphopeptide, malachite green phosphate absorbance; inhibition, % at 20 µM; AID 493091;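 active = inhibition above about 50% at 20 µM, limit read from the data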;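 also: plate controls were DMSO wells with enzyme for no effect and wells lacking enzyme for full effect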
Target sequence (Q9GZU7 76-261 limits assumed): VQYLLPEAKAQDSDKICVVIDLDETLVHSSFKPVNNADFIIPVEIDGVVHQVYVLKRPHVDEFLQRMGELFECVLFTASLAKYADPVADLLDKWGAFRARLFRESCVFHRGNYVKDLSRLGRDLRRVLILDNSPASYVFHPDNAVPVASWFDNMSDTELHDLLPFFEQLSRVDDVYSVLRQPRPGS
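assay system = SCP-1 phosphatase catalytic domain, residues 76-261 | buffer or medium = 50 mM Tris acetate pH 5.5, 0.005% Tween-20, 10 mM MgCl2 | incubation = enzyme reaction 45 min at room temperature, colour 5 min, stabilisation 30 min | signal = Phosphate-binding colour reagent, absorbance read at 630 nm | measure = % inhibition at 20 µM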
LMPTP block – LMPTP (human) inhibition | recombinant LMPTP-A, OMFP fluorogenic substrate, fluorescence intensity | inhibition, % at 20 µM | hit rate 0.22% among 360,000;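 active = compounds that cut the enzyme signal by at least half of the control window in the single-dose screen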;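 also: plate controls were DMSO wells with enzyme plus substrate for no effect and substrate without enzyme for full effect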
Target sequence (P24666 whole entry, looked up): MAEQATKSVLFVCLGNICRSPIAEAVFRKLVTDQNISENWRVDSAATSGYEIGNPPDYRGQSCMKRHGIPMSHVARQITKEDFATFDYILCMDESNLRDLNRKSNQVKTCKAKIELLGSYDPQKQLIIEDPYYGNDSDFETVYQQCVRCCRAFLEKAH
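Test system: LMPTP-A phosphatase enzyme. Amount: LMPTP-A at 0.625 nM final in the reaction. Reagent: OMFP substrate, 400 µM final. Times: 50 min at room temperature. Signal: endpoint fluorescence intensity from OMFP dephosphorylation. Read-out basis: % inhibition. Benchmarks: no-enzyme and uninhibited controls.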
SUMO1 PPI mod – alters human SUMO1 binding to SIM partners; hit rate 0.33% among 360,000; inhibition, % at 20 µM; SUMO1 binding to a labelled peptide, TR-FRET, 1 h; P63165; in the data active = inhibition above about 37%
Target sequence (P63165 whole entry, looked up): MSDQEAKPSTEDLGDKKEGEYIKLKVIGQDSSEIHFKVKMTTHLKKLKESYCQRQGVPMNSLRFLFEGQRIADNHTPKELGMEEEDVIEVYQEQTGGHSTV
STEP inh – STEP (human) phosphatase inhibition. P54829. recombinant STEP, OMFP fluorogenic substrate, fluorescence. inhibition, % at 20 µM. hit rate 0.25% among 360,000. AID 588621;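 active = inhibition at 20 µM, scaled per plate between control wells, above about 37%, limit read from the data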;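 also: 0% = DMSO with enzyme and substrate and 100% = substrate only without enzyme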
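Measure: Control-normalized % inhibition with plate pattern correction | Test system: STEP phosphatase, cell-free reaction | Medium: pH 6.0 Bis-Tris with DTT and Tween 20 | Technique: Fluorescence, 480/540 nm | Times: Reaction 20 min, ambient temperature | Doses: Single compound dose of 20 µM, 1% DMSO final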
DNMT1 interf DR – counter-screen for DNMT1 inhibitors: spectral interference, dose response | shares compounds with DNMT1 inh | molecular beacon fluorescence | IC50, µM | 200 tested, under 10 active; call rule not given here
DNMT1 confirm – DNMT1 inhibition confirmation, single concentration; shares compounds with DNMT1 inh; DNMT1 molecular beacon HinP1I cleavage, fluorescence; inhibition, % at 10 µM; hit rate 8% among 2,300; AID 602385;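 active = average inhibition of at least 30% in the single-concentration confirmation test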
Beacon interf – beacon fluorescence artifact counter-screen. shares compounds with DNMT1 inh. DNMT1 molecular beacon spectral interference counterscreen, fluorescence 485/520. activation (fluorescence interference), % at 10 µM. hit rate 1% among 2,300;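 active = activation of at least 30% at 10 µM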;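 also: DNMT1 catalytic domain with a HinP1I cleavage step and a FAM/dabcyl DNA beacon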
* hit, by the source's call; / = not tested or not shown. This is a sample that favours compounds with a hit; in the whole collection about 1.7% have one here.

SMILES	DNMT1 inh	Scp-1 inhibitor	LMPTP block	SUMO1 PPI mod	STEP inh	DNMT1 confirm	Beacon interf	others
OC(Cc1cccnc1)c1ccccc1 (stereo unspecified)	0	-5	-3	28	-2	/	/
CC1=NN2C(=N)/C(=C\c3ccc(SCc4ccccc4)o3)C(=O)N=C2S1	64*	20	3	5	5	3	2
O=C(O)C(O)Cc1c[nH]c2ccccc12 (stereo unspecified)	0	10	-1	7	2	/	/
Cc1cc(C)c2nc(N3C(=O)C(O)=C(C(=O)c4ccco4)C3c3ccco3)sc2c1 (stereo unspecified)	58*	52*	23	17	24	15	-1
Cc1cc(/C=C2\SC(=S)NC2=O)c(C)n1C	92*	-7	7	43*	-4	3	4
COC(=O)c1sc2nc(-c3ccco3)ccc2c1N	-2	-4	4	11	16	/	/
O=C(Nc1ccc(O)c2c(=O)cc(-c3cccc(Cl)c3)oc12)c1ccccc1Cl	54*	-8	1	0	5	2	-2
COc1cc(/C=N/N=C(N)N)ccc1OCc1ccc(Cl)cc1	-3	-1	2	-13	7	/	/
CCn1c(C)[n+](Cc2ccccc2)c2ccc(Cl)cc21	-1	1	1	-2	-1	/	/
COc1cccc(C2/C(=C(\O)c3ccc4c(c3)OCCO4)C(=O)C(=O)N2CCCN2CCOCC2)c1OC (stereo unspecified)	-3	-5	-1	3	2	/	/
CCOc1ccc(NC(=O)CCS(=O)(=O)c2ccc(Br)cc2)cc1	84*	46	1	48*	9	9	6
COC(=O)NC1CCC(CC2CCC(NC(=O)OC)CC2)CC1 (stereo unspecified)	2	-5	0	0	8	/	/
CC(C)(C)c1ccc(C(=O)N/C(=C\c2ccco2)C(=O)O)cc1	6	2	0	-5	2	/	/
CCN(CC)S(=O)(=O)c1ccc(C(=O)NN(C)C2=NS(=O)(=O)c3ccccc32)cc1	-4	6	-1	0	0	/	/
COc1ccc(C(=O)OCC(=O)N2CCN(C(=O)c3ccco3)CC2)cc1OC	3	-4	0	2	3	/	/
O=C(Nc1nnc(C2CCCCC2)s1)C1CC(=O)N(c2ccccc2)C1 (stereo unspecified)	0	-2	0	1	2	/	/
O=C(Nc1ccccc1)C1CCCN1C(=O)Nc1ccccc1[N+](=O)[O-] (stereo unspecified)	1	-4	0	-13	0	/	/
COc1ccc(/C=N/NC(=O)c2ccc(NC(C)=O)cc2)cc1COc1ccc(F)cc1F	77*	24	7	14	1	-2	-6
Cc1ccc(-n2nc3c(c2NC(=O)c2ccc(Br)o2)CSC3)c(C)c1	53*	-8	0	8	5	14	-5
CCN(CC)S(=O)(=O)c1cc(NS(=O)(=O)c2ccccc2)ccc1C	75*	-2	2	1	0	4	4
COc1ccc([C@H]2[C@H](C(=O)C(C)(C)C)N3N=Cc4ccccc4C3[C@]23N=C(c2ccccc2)OC3=O)cc1 (stereo partly specified)	-3	-10	1	3	0	/	/
C[C@H](NC(=O)CC[C@H]1O[C@@H](n2ccc(=O)[nH]c2=O)[C@H](O)[C@@H]1O)C(=O)O	0	/	-4	-2	1	/	/
CC(NC(=O)c1cc(COc2c(F)cccc2F)on1)c1cnn(-c2ccccc2)c1 (stereo unspecified)	-2	-10	1	4	2	/	/
CC1=NN(c2cccc(C(=O)O)c2)C(=O)/C1=C\C=C\c1ccco1	106*	80*	15	25	41*	107*	-5	DNMT1 interf DR=>99
COc1ccccc1NS(=O)(=O)c1ccc(OC)c([N+](=O)[O-])c1	2	-6	-1	-10	0	/	/
SMILES	DNMT1 inh	Scp-1 inhibitor	LMPTP block	SUMO1 PPI mod	STEP inh	DNMT1 confirm	Beacon interf	others
Cc1ccc(NC(=O)C2CCCN2S(=O)(=O)c2ccc3c(c2)n(C)c(=O)c(=O)n3C)cc1 (stereo unspecified)	2	7	-2	-5	-2	/	/
Cc1cccc(NC(=O)CSc2cc(C)c(C#N)c3nc4ccccc4n23)c1	52*	0	2	-20	3	19	3
Cc1cc(C)n(CCN(C)C(=O)c2cc(COc3c(F)cccc3F)on2)n1	51*	-8	-1	1	0	0	3
OC(c1ccc(-c2ccccc2)cc1)c1ncc(-c2ccc(C(F)(F)F)cc2)[nH]1 (stereo unspecified)	-25	/	3	-2	-1	/	/
O=C(NC1CCSC1=O)c1ccccc1 (stereo unspecified)	1	-3	0	3	0	/	/
O=C(O)c1ccc(-c2ccc(/C=C3\NC(=O)N(Cc4ccc(Cl)cc4)C3=O)o2)cc1Cl	88*	81*	10	25	49*	60*	-1	DNMT1 interf DR=>99
Cc1ccccc1Cn1c(C)c(C(=O)N(C)Cc2ccc(F)cc2)sc1=O	-1	/	-2	5	2	/	/
Cc1cc(SCC(=O)NC(=O)NCc2ccco2)nc2c(C)cccc12	53*	41	-2	6	3	0	0
O=Cc1cccc(OCc2cn(CC(=O)c3ccc(O)cc3)nn2)c1	58*	/	-1	4	2	4	-4
O=C(Nc1ccc(Br)cc1)Nc1ccccc1Cl	3	-8	3	-2	-2	/	/
COc1ccc(CNC(=O)C2CC(c3ccccc3C(F)(F)F)=NO2)cc1 (stereo unspecified)	72*	-3	0	5	0	7	6
CCCCn1nnnc1NCc1ccc(N2CCCC2)cc1	70*	1	18	-4	-1	2	0
CCCCCOc1ccc(C(=O)CCC(=O)NC(C)c2ccc(S(N)(=O)=O)cc2)cc1 (stereo unspecified)	75*	-4	1	10	1	2	2
O=C1NC(=S)N/C1=C/c1cccn1-c1ccc([N+](=O)[O-])cc1	55*	23	32	-18	-2	4	-1
Cc1ccc2c(=O)cc(C(=O)NC3CCS(=O)(=O)C3)oc2c1C (stereo unspecified)	4	-9	-1	-11	-4	/	/
CCN(CC)c1nc(N)c(C#N)c(CC#N)c1C#N	-2	-5	0	5	-1	/	/
CC1CCc2c(sc3ncnc(SCC(=O)Nc4ccc(C(=O)O)cc4)c23)C1 (stereo unspecified)	2	-5	36	19	2	/	/
COc1ccc2c3c([nH]c2c1)C(C)N(C(C)=O)CC3 (stereo unspecified)	0	-11	1	0	-2	/	/

Screens: PubChem, Sanford-Burnham Center for Chemical Genomics
